ChEMBL document CHEMBL2177035, “Design and synthesis of dual modulators of soluble epoxide hydrolase and peroxisome proliferator-activated receptors” (J Med Chem, 2012)
Activity calls are given as the source filed them. No cut-off for these calls is given here.

Tests used:
[1] = molecular target: T1, Peroxisome proliferator-activated receptor delta (Homo sapiens) (UniProt Q03181); experiment: Transactivation of GAL4-fused human PPARdelta ligand binding domain transfected in african green monkey COS7 cells at 10 uM by luciferase reporter gene assay relative to L-165041; assay type: cell-based; conditions: COS-7
T1 sequence (whole entry): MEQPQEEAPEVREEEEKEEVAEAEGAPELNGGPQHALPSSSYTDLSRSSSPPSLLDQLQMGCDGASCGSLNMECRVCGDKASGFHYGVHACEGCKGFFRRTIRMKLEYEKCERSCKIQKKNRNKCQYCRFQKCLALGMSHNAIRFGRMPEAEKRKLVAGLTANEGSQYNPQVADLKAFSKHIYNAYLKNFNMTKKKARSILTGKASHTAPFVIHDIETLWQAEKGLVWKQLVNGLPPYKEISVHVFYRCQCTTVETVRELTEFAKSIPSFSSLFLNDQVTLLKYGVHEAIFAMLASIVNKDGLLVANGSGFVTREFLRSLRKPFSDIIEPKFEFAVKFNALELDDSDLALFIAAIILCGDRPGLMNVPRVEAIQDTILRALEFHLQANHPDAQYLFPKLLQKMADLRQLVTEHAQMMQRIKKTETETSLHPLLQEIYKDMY
Outline: (§1)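 COS7 cells in DMEM/10% FCS at 37 °C, 5% CO2, plated 30000/well the day before. Lipofectamine LTX co-transfection of pFR-Luc, pRL-SV40 and Gal4–hPPAR-LBD (pFA-CMV) of the given subtype. After 5 h, switched to phenol red-free DMEM/10% FCS with 0.1% DMSO and compound; overnight incubation. Dual-Glo firefly/renilla luminescence, normalized to DMSO. Maximum effect compared with 1 μM reference agonist (GW7647 for α, L165,041 for δ). Triplicate wells, ≥3 independent runs.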

[2] = molecular target: T2, Peroxisome proliferator-activated receptor alpha (Homo sapiens) (UniProt Q07869); experiment: Transactivation of GAL4-fused human PPARalpha ligand binding domain transfected in african green monkey COS7 cells at 10 uM by luciferase reporter gene assay relative to GW7647; assay type: cell-based; conditions: COS-7; outline: as §1
T2 sequence (whole entry): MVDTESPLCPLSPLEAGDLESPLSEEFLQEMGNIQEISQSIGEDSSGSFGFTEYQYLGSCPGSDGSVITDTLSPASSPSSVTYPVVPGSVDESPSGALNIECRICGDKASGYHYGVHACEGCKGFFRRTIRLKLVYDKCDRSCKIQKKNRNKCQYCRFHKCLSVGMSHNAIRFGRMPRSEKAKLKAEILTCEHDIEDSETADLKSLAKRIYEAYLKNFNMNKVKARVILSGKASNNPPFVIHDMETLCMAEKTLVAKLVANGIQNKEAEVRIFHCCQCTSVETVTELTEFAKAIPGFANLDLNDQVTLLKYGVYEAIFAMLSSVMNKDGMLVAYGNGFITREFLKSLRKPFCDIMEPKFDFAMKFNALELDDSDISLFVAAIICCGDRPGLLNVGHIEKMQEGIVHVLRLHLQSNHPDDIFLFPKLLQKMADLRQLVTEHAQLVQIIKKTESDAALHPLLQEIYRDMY

[3] = molecular target: T3, Bifunctional epoxide hydrolase 2 (Homo sapiens, UniProt P34913); experiment: Inhibition of recombinant soluble epoxide hydrolase using PHOME as substrate after 10 mins by fluorescence assay
T3 sequence (P34913 whole entry): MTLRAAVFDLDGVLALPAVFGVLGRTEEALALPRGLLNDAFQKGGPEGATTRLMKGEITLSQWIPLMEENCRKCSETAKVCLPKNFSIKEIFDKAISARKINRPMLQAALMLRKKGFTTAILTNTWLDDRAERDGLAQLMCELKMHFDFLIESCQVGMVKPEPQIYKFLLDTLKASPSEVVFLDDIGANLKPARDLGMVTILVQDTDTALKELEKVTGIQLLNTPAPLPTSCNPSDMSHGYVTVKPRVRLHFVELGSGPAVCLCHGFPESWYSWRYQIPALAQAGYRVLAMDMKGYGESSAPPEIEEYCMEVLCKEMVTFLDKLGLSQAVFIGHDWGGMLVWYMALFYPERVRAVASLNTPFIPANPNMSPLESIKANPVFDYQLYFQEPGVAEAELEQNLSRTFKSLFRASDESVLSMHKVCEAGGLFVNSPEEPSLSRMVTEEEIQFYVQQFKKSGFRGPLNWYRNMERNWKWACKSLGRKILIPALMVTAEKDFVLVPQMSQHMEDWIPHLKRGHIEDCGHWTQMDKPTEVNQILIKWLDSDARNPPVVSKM

[4] = molecular target: T1, Peroxisome proliferator-activated receptor delta (Homo sapiens); experiment: Transactivation of GAL4-fused human PPARdelta ligand binding domain transfected in african green monkey COS7 cells by luciferase reporter gene assay; assay type: cell-based; conditions: COS-7
Outline: (§2)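 Gal4–hPPAR-LBD (α or δ) transient co-transfection with pFR-Luc and pRL-SV40 into COS7 cells seeded 30000/well. Compounds given in phenol red-free DMEM/10% FCS with 0.1% DMSO from 5 h post-transfection, overnight. Firefly over renilla luminescence, divided by DMSO control. EC50 and SD from means of ≥3 determinations by four-parameter logistic fit; triplicate wells, ≥3 independent experiments.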

[5] = molecular target: T2, Peroxisome proliferator-activated receptor alpha (Homo sapiens); experiment: Transactivation of GAL4-fused human PPARalpha ligand binding domain transfected in african green monkey COS7 cells by luciferase reporter gene assay; assay type: cell-based; conditions: COS-7; outline: as §2

Activity [1] | Activity [2] | IC50 [3] | Activity [4] | %max [5] | Activity [5] | SMILES
inactive | inactive |  |  |  |  | CCOC(=O)c1cccn1Cc1cccc(CNC(=O)Nc2ccc(OC(F)(F)F)cc2)c1
inactive | inactive | 1920 nM |  |  |  | O=C(NCc1cccc(Cn2cccc2C(=O)O)c1)NC1CCCCC1
inactive | inactive | 304 nM |  |  |  | O=C(NCc1cccc(Cn2cccc2C(=O)O)c1)NC12C[C@H]3C[C@@H](C1)C[C@@H](C2)C3
inactive | inactive | 27 nM |  |  |  | CCOC(=O)c1cccn1Cc1cccc(CNC(=O)NC2CCCCC2)c1
inactive | inactive | 252 nM |  |  |  | O=C(NCc1ccc(Cn2cccc2C(=O)O)cc1)NC1CCCCC1
inactive | inactive | 87 nM |  |  |  | CCOC(=O)c1cccn1Cc1ccc(CNC(=O)NC23C[C@H]4C[C@@H](C2)C[C@@H](C3)C4)cc1
inactive | 67% | 258 nM | inactive | 90% |  | O=C(NCc1ccc(Cn2cccc2C(=O)O)cc1)Nc1ccc(OC(F)(F)F)cc1
inactive | inactive | 2010 nM |  |  |  | CCOC(=O)c1cccn1Cc1ccccc1CNC(=O)Nc1ccc(OC(F)(F)F)cc1
 | 58% | 943 nM |  | 97% |  | O=C(NCc1cccc(Cn2cccc2C(=O)O)c1)Nc1ccc(OC(F)(F)F)cc1
inactive | inactive | 73 nM |  |  |  | O=C(NCc1ccc(Cn2cccc2C(=O)O)cc1)NC12C[C@H]3C[C@@H](C1)C[C@@H](C2)C3
inactive | inactive | 43 nM |  |  |  | CCOC(=O)c1cccn1Cc1ccccc1CNC(=O)NC12C[C@H]3C[C@@H](C1)C[C@@H](C2)C3
inactive | inactive | 39 nM |  |  |  | CCOC(=O)c1cccn1Cc1ccccc1CNC(=O)NC1CCCCC1
inactive | inactive | 611 nM |  |  |  | CCOC(=O)c1cccn1Cc1ccc(CNC(=O)Nc2ccc(OC(F)(F)F)cc2)cc1
inactive | inactive | 747 nM |  |  |  | O=C(NCc1ccccc1Cn1cccc1C(=O)O)NC1CCCCC1
inactive | inactive |  | inactive |  | inactive | O=C(NCc1ccccc1Cn1cccc1C(=O)O)NC12C[C@H]3C[C@@H](C1)C[C@@H](C2)C3
inactive | 38% |  | inactive | 55% |  | O=C(NCc1ccccc1Cn1cccc1C(=O)O)Nc1ccc(OC(F)(F)F)cc1
inactive | inactive | 23 nM |  |  |  | CCOC(=O)c1cccn1Cc1ccc(CNC(=O)NC2CCCCC2)cc1
inactive | inactive | 46 nM |  |  |  | CCOC(=O)c1cccn1Cc1cccc(CNC(=O)NC23C[C@H]4C[C@@H](C2)C[C@@H](C3)C4)c1
